Assay results from ChEMBL document CHEMBL1125116 (J Med Chem, 1990).

Experiments:
Rattus norvegicus [1] = assay: Biodistribution of [125I]-IBF in blood was determined in rats 60 minutes after intraveneous injection; format: ADME, organism-based; details: in vivo, iv, 1 h
In short: (§1)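 Male Sprague–Dawley rats (225–300 g) with free access to food and water. Under halothane anesthesia they received [125I]IBF (8–10 μCi in 0.2 mL saline) into the femoral vein. Rats were killed by cardiac excision under halothane at the stated time. Organs were weighed and gamma-counted, and % dose/organ was taken against diluted aliquots of the injectate. Blood was assumed to be 7% of body weight and muscle 40%.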

Rattus norvegicus [2] = assay: Biodistribution of [125I]IBF in spleen was determined in rats 120 minutes after intraveneous injection; format: ADME, organism-based; details: in vivo, iv, 2 h; in short: as §1
Rattus norvegicus [3] = assay: Biodistribution of [125I]IBF in blood was determined in rats 30 minutes after intraveneous injection; format: ADME, organism-based; details: in vivo, iv, 0.5 h; in short: as §1
Rattus norvegicus [4] = assay: Biodistribution of [125I]IBF in lung was determined in rats 30 minutes after intraveneous injection; format: ADME, organism-based; details: in vivo, iv, 0.5 h; in short: as §1
Rattus norvegicus [5] = assay: Biodistribution of [125I]IBF in srtiatum was determined in rats 15 minutes after intraveneous injection; format: ADME, organism-based; details: in vivo, iv, 0.25 h
Rattus norvegicus [6] = assay: Biodistribution of [125I]IBF in thyroid was determined in rats 60 minutes after intraveneous injection; format: ADME, organism-based, Thyroid gland; details: in vivo, iv, 1 h
In short: (§2)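 Male Sprague–Dawley rats (225–300 g) with free access to food and water were anesthetized with halothane. Each received 0.2 mL saline containing 8–10 μCi [125I]IBF into the femoral vein and was killed by cardiac excision under halothane at set times. Organs were weighed and gamma-counted, and uptake was calculated against diluted aliquots of the injected dose.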

[7] = Biodistribution of [125I]IBF in blood was determined in rats 30 minutes after intraveneous injection; details: rat, in vivo, iv, 0.5 h
Rattus norvegicus [8] = assay: Biodistribution of [125I]IBF in heart was determined in rats 15 minutes after intraveneous injection; format: ADME, organism-based; details: in vivo, iv, 0.25 h; in short: as §1
Rattus norvegicus [9] = assay: Biodistribution of [125I]-IBF in muscle was determined in rats 120 minutes after intraveneous injection; format: ADME, organism-based, Muscle tissue; details: in vivo, iv, 2 h; in short: as §1
Rattus norvegicus [10] = assay: Biodistribution of [125I]-IBF in blood was determined in rats 2 minutes after intraveneous injection; format: ADME, organism-based; details: in vivo, iv; in short: as §1
Rattus norvegicus [11] = assay: Biodistribution of [125I]IBF in brain/blood was determined in rats 60 minutes after intraveneous injection; format: ADME, organism-based; details: in vivo, iv, 1 h
Rattus norvegicus [12] = assay: Biodistribution of [125I]IBF in liver was determined in rats 2 minutes after intraveneous injection; format: ADME, organism-based; details: in vivo, iv; in short: as §1
Rattus norvegicus [13] = assay: Biodistribution of [125I]IBF in lung was determined in rats 15 minutes after intraveneous injection; format: ADME, organism-based; details: in vivo, iv, 0.25 h; in short: as §1
Rattus norvegicus [14] = assay: Biodistribution of [125I]IBF in lung was determined in rats 60 minutes after intraveneous injection; format: ADME, organism-based; details: in vivo, iv, 1 h; in short: as §1
Rattus norvegicus [15] = assay: Biodistribution of [125I]IBF in brain was determined in rats 60 minutes after intraveneous injection; format: ADME, organism-based; details: in vivo, iv, 1 h; in short: as §1
Rattus norvegicus [16] = assay: Biodistribution of [125I]IBF in liver was determined in rats 30 minutes after intraveneous injection; format: ADME, organism-based; details: in vivo, iv, 0.5 h; in short: as §1
Rattus norvegicus [17] = assay: Biodistribution of [125I]IBF in brain/blood was determined in rats 15 minutes after intraveneous injection; format: ADME, organism-based; details: in vivo, iv, 0.25 h
Rattus norvegicus [18] = assay: Biodistribution of [125I]IBF in brain was determined in rats 2 minutes after intraveneous injection; format: ADME, organism-based; details: in vivo, iv; in short: as §1
Rattus norvegicus [19] = assay: Biodistribution of [125I]IBF in spleen was determined in rats 30 minutes after intraveneous injection; format: ADME, organism-based; details: in vivo, iv, 0.5 h; in short: as §1
Rattus norvegicus [20] = assay: Biodistribution of [125I]-IBF in liver was determined in rats 60 minutes after intraveneous injection; format: ADME, organism-based; details: in vivo, iv, 1 h; in short: as §1
Rattus norvegicus [21] = assay: Biodistribution of [125I]IBF in skin was determined in rats 15 minutes after intraveneous injection; format: ADME, organism-based, Zone of skin; details: in vivo, iv, 0.25 h; in short: as §1
Rattus norvegicus [22] = assay: Biodistribution of [125I]IBF in lung was determined in rats 2 minutes after intraveneous injection; format: ADME, organism-based; details: in vivo, iv; in short: as §1
Rattus norvegicus [23] = assay: Biodistribution of [125I]IBF in liver was determined in rats 120 minutes after intraveneous injection; format: ADME, organism-based; details: in vivo, iv, 2 h; in short: as §1
Rattus norvegicus [24] = assay: Biodistribution of [125I]IBF in lung was determined in rats 120 minutes after intraveneous injection; format: ADME, organism-based; details: in vivo, iv, 2 h; in short: as §1
Rattus norvegicus [25] = assay: Biodistribution of [125I]IBF in blood was determined in rats 15 minutes after intraveneous injection; format: ADME, organism-based; details: in vivo, iv, 0.25 h; in short: as §1
Rattus norvegicus [26] = assay: Biodistribution of [125I]IBF in striatum was determined in rats 60 minutes after intraveneous injection; format: ADME, organism-based; details: in vivo, iv, 1 h; in short: as §2
Rattus norvegicus [27] = assay: Biodistribution of [125I]IBF in thyroid was determined in rats 120 minutes after intraveneous injection; format: ADME, organism-based, Thyroid gland; details: in vivo, iv, 2 h; in short: as §2
Rattus norvegicus [28] = assay: Biodistribution of [125I]IBF in striatum was determined in rats 2 minutes after intraveneous injection; format: ADME, organism-based; details: in vivo, iv; in short: as §2
Rattus norvegicus [29] = assay: Biodistribution of [125I]IBF in muscle was determined in rats 15 minutes after intraveneous injection; format: ADME, organism-based, Muscle tissue; details: in vivo, iv, 0.25 h; in short: as §1
Rattus norvegicus [30] = assay: Biodistribution of [125I]IBF in blood was determined in rats 120 minutes after intraveneous injection; format: ADME, organism-based; details: in vivo, iv, 2 h; in short: as §1

With CCN1CCC[C@H]1CNC(=O)c1cc(I)cc2c1OCC2 the Dose/organ (Rattus norvegicus [1]) was 0.98%, the Dose/organ (Rattus norvegicus [2]) was 0.03% and the Dose/organ (Rattus norvegicus [3]) was 1.26%. It also gave a Dose/organ (Rattus norvegicus [4]) of 0.82%, a Dose/organ (Rattus norvegicus [5]) of 0.842% and a Dose/organ (Rattus norvegicus [6]) of 0.02%. It also gave a Dose/organ [7] of 1.26%, a Dose/organ (Rattus norvegicus [8]) of 0.2% and a Dose/organ (Rattus norvegicus [9]) of 2.3%. It also gave a Dose/organ (Rattus norvegicus [10]) of 3.5%, a Dose/organ (Rattus norvegicus [11]) of 1.9 and a Dose/organ (Rattus norvegicus [12]) of 16.32%. For the same compound, the Dose/organ (Rattus norvegicus [13]) was 1.85%, the Dose/organ (Rattus norvegicus [14]) was 0.37% and the Dose/organ (Rattus norvegicus [15]) was 0.17%. It also gave a Dose/organ (Rattus norvegicus [16]) of 11.59%, a Dose/organ (Rattus norvegicus [17]) of 3.01 and a Dose/organ (Rattus norvegicus [18]) of 0.98%. The Dose/organ (Rattus norvegicus [19]) was 0.31%, the Dose/organ (Rattus norvegicus [20]) was 9.84% and the Dose/organ (Rattus norvegicus [21]) was 8.46%. For the same compound, the Dose/organ (Rattus norvegicus [22]) was 6.14%, the Dose/organ (Rattus norvegicus [23]) was 3.95% and the Dose/organ (Rattus norvegicus [24]) was 0.12%. It also gave a Dose/organ (Rattus norvegicus [25]) of 1.8%, a Dose/gram (Rattus norvegicus [26]) of 0.705 % dose/g and a Dose/organ (Rattus norvegicus [27]) of 0.08%. It also gave a Dose/organ (Rattus norvegicus [28]) of 0.743%, a Dose/organ (Rattus norvegicus [29]) of 14.36% and a Dose/organ (Rattus norvegicus [30]) of 0.23%.
